Values after ≈ are worked out from the molar mass of the structure shown. Blank lines part the entries; values can stand above or below the molecule they belong to. Active and inactive are the calls of the source. The rule behind the calls is not given here.
Columns and labels:
[1] = target: T1, Corticotropin-releasing factor receptor 1 (Rattus norvegicus, UniProt P35353); test: (§1) Displacement of [125I]oCRF from rat CRF1 after 2 hrs by Betaplate scintillation counter
T1 sequence (P35353 whole entry): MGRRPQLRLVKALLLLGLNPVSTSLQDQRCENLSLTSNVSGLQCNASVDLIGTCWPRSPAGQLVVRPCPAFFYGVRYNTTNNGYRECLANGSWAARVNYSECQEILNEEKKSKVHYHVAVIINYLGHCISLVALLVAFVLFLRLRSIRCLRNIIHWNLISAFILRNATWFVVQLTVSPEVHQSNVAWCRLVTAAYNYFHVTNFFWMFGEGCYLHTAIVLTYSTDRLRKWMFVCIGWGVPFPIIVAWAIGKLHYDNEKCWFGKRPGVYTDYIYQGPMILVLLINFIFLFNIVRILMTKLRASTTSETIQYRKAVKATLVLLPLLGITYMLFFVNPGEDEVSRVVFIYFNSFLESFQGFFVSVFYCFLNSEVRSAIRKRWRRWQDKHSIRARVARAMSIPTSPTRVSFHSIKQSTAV

[2] = Solubility at pH 7; type: physicochemical; conditions: buffer
[3] = Dissociation constant, pKa of the compound; type: physicochemical
[4] = Solubility at pH 2; type: physicochemical; conditions: buffer
Rattus norvegicus [5] = test: Ex vivo displacement of [125I]oCRF from CRF1 receptor in Sprague-Dawley rat brain cortex at 3.2 mg/kg, po after 2 hrs by Betaplate scintillation counter; type: functional
In short: (§2)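 Male Sprague–Dawley rats (200–300 g) dosed orally 3.2 mg/kg; killed usually 1 h later, brain and pituitary frozen. Tissue at 25 mg wet wt/mL in PIPES pH 7.0 buffer with MgCl2, EGTA, bacitracin, aprotinin, incubated with 40 pM 125I-oCRF 2 h at room temperature; nonspecific with 1 µM rat/human CRF. Pellets centrifuged, rinsed, filtered, scintillation counted.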

Rattus norvegicus [6] = test: Ex vivo displacement of [125I]oCRF from CRF1 receptor in Sprague-Dawley rat pituitary at 3.2 mg/kg, po after 2 hrs by Betaplate scintillation counter; type: functional; in short: as §2
[7] = Metabolic stability in human liver microsomes assessed as half life; type: ADME, Microsome
[8] = Intrinsic clearance in human liver microsomes; type: ADME, Microsome
[9] = Fraction unbound ligand in human serum; type: ADME, cell-free
[10] = target: T2, Corticotropin-releasing factor receptor 1 (Rattus norvegicus) (UniProt P35353); test: as §1
T2 sequence (whole entry): T1 sequence (P35353 whole entry)

[11] = Oral bioavailability in fasted Beagle dog at 1.0 mg/kg; type: ADME, organism-based, Canis lupus familiaris; conditions: in vivo
In short: (§3)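 Fasted beagles (fasted ~21 h, food ~3.5 h postdose) gavaged with drug suspended in 0.1% methyl cellulose pH 2. Jugular serum taken 0.25–24 h, GC-MS quantitation (LLOQ 1.0 ng/mL). Cmax and Tmax from observed profiles; F = (dose i.v.·AUC p.o.)/(dose p.o.·AUC i.v.), AUC by linear trapezoid with log-linear extrapolation.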

Rattus norvegicus [12] = test: Inhibition of CRF-induced startle response in Sprague-Dawley rat at 17.8 mg/kg, po; type: functional, organism-based; design: dose 17.8 mg/kg
In short: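 CRF 1 µg given icv to rats to enhance acoustic startle; compound dosed p.o. beforehand, with baseline startle also recorded.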

Rattus norvegicus [13] = test: Inhibition of fear-potentiated startle response in Sprague-Dawley rat at 10 mg/kg, po; type: functional, organism-based; design: dose 10 mg/kg
[14] = Clearance in Beagle dog at 1.0 mg/kg, iv; type: ADME, organism-based, Canis lupus familiaris; design: dose 1 mg/kg, route intravenous; conditions: in vivo
In short: (§4)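 Four beagles (2 male, 2 female, 8–15 kg), 1.0 mg/kg into cephalic vein; fasted ~21 h predose, fed ~3.5 h postdose. Serum sampled from jugular at 0.083–24 h, assayed by GC-MS (LLOQ 1.0 ng/mL). Noncompartmental: linear trapezoid AUC/AUMC, kel from log-linear terminal slope, t1/2 = 0.693/kel, CL = dose/AUC, VDss = CL·AUMC/AUC, VDγ = CL/kel.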

[15] = target: T3, Corticotropin-releasing factor receptor 2 (Homo sapiens, UniProt Q13324); test: Binding affinity for human CRF2 receptor; conditions: read-out: Ki app
T3 sequence (Q13324 whole entry): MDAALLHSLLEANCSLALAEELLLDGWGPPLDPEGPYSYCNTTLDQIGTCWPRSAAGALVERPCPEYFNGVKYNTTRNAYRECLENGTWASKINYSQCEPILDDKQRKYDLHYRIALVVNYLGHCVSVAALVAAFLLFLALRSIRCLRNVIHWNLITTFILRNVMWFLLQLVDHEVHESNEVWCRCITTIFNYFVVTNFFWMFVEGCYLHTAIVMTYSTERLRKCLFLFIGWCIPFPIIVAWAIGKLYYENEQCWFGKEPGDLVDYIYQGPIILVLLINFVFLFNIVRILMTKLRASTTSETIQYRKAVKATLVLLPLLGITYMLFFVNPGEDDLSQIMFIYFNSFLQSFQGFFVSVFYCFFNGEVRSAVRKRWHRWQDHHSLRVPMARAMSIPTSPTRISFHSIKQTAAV

[16] = target: T4, Corticotropin-releasing factor receptor 1 (Homo sapiens, UniProt P34998); test: Antagonist activity at human CRF1 receptor assessed as oCRF-stimulated adenylate cyclase activity after 15 mins by liquid scintillation counting; type: functional; conditions: read-out: Ki app
T4 sequence (P34998 whole entry): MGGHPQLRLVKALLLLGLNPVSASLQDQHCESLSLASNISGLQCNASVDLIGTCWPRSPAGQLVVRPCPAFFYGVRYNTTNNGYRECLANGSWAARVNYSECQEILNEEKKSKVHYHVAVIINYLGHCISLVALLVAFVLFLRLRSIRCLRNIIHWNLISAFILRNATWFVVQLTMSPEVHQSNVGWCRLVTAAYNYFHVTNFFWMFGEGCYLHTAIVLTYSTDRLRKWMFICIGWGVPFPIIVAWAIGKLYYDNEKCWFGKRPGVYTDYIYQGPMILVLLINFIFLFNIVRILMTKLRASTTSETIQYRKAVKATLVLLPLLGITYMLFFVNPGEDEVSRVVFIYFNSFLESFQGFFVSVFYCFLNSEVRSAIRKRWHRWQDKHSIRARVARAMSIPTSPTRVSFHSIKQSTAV

Rattus norvegicus [17] = test: Inhibition of CRF-induced exitation of locus coerulus neurons in iv dosed Sprague-Dawley rat; type: functional; conditions: read-out: ID50 (the source's name)
[18] = Volume of distribution at terminal elimination phase in Beagle dog at 1.0 mg/kg, iv; type: ADME, organism-based, Canis lupus familiaris; design: dose 1 mg/kg, route intravenous; conditions: in vivo; in short: as §4
[19] = Half life at terminal elimination phase in Beagle dog at 1.0 mg/kg, iv; type: ADME, organism-based, Canis lupus familiaris; design: dose 1 mg/kg, route intravenous; conditions: in vivo; in short: as §4
[20] = Tmax in fasted Beagle dog at 1.0 mg/kg, po; type: ADME, organism-based, Canis lupus familiaris; design: dose 1 mg/kg, route oral; conditions: in vivo; in short: as §3
Rattus norvegicus [21] = test: Inhibition of fear-potentiated startle response in Sprague-Dawley rat at 0.32 to 3.2 mg/kg, po; type: functional; design: scale not given: the % may be the effect or the level left; conditions: dose mg/kg 0.32-3.2
[22] = Cmax in fasted Beagle dog at 1.0 mg/kg, po; type: ADME, organism-based, Canis lupus familiaris; design: dose 1 mg/kg, route oral; conditions: in vivo; in short: as §3
Rattus norvegicus [23] = organism: Rattus norvegicus; test: Inhibition of CRF-induced […] of HPA axis in Sprague-Dawley rat assessed as increase in ACTH levels by radioimmunoassay; type: functional; conditions: read-out: MED
In short: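 Oral pretreatment in rats, N = 10 per group, then i.v. CRF 4 µg/kg; plasma ACTH measured. Minimum effective dose versus CRF alone by one-way ANOVA with Dunnett's post hoc test, p < 0.05.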

[24] = Solubility at pH 2.4; type: physicochemical; conditions: buffer
[25] = Tmax in fed Beagle dog at 1.0 mg/kg, po; type: ADME, organism-based, Canis lupus familiaris; design: dose 1 mg/kg, route oral; conditions: in vivo
In short: (§5)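 Beagles fed one can of wet dog food 1 h before gavage of drug suspended in 0.1% methyl cellulose pH 2. Serum from jugular venipuncture at 0.25–24 h postdose, GC-MS analysis (LLOQ 1.0 ng/mL). Bioavailability = dose-normalized oral AUC(0–∞) over i.v. AUC(0–∞).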

[26] = Volume of distribution at steady state in Beagle dog at 1.0 mg/kg, iv; type: ADME, organism-based, Canis lupus familiaris; design: dose 1 mg/kg, route intravenous; conditions: in vivo, read-out: Vdss; in short: as §4
[27] = target: T1, Corticotropin-releasing factor receptor 1; test: Antagonist activity at CRF1 receptor in rat cortical membrane assessed as oCRF-stimulated adenylate cyclase activity after 15 mins by liquid scintillation; type: functional, cell membranes; conditions: read-out: Ki app
[28] = Oral bioavailability in fed Beagle dog at 1.0 mg/kg; type: ADME, organism-based, Canis lupus familiaris; conditions: in vivo; in short: as §5
[29] = Cmax in fed Beagle dog at 1.0 mg/kg, po; type: ADME, organism-based, Canis lupus familiaris; design: dose 1 mg/kg, route oral; conditions: in vivo; in short: as §5
[30] = Cmax in fasted Beagle dog at 5.0 mg/kg, po; type: ADME, organism-based, Canis lupus familiaris; design: dose 5 mg/kg, route oral; conditions: in vivo; in short: as §3
[31] = Oral bioavailability in fasted Beagle dog at 5.0 mg/kg; type: ADME, organism-based, Canis lupus familiaris; conditions: in vivo; in short: as §3
[32] = Cmax in fed Beagle dog at 5.0 mg/kg, po; type: ADME, organism-based, Canis lupus familiaris; design: dose 5 mg/kg, route oral; conditions: in vivo; in short: as §5
[33] = Tmax in fed Beagle dog at 5.0 mg/kg, po; type: ADME, organism-based, Canis lupus familiaris; design: dose 5 mg/kg, route oral; conditions: in vivo; in short: as §5
[34] = Oral bioavailability in fed Beagle dog at 5.0 mg/kg; type: ADME, organism-based, Canis lupus familiaris; conditions: in vivo; in short: as §5
[35] = Tmax in fasted Beagle dog at 5.0 mg/kg, po; type: ADME, organism-based, Canis lupus familiaris; design: dose 5 mg/kg, route oral; conditions: in vivo; in short: as §3

IC50 [1]: 3.7 nM
Structure (SMILES): CCC(CC)Oc1cc(C)nc(Nc2c(C)cc(C)cc2C)c1C

IC50 [1]: 750 nM
pKa [3]: 9.3
Structure (SMILES): CCC(CC)Nc1cc(C)nc(Nc2c(C)cc(C)cc2C)c1C

Activity [10]: inactive
Structure (SMILES): CCC(CC)Oc1cc(C)nc(Nc2c(C)cc(C)cc2C)c1C(=O)O

bioavailability [11]: 22%
clearance [14]: 17 mL/min/kg
Ki [15]: > 10000 nM
solubility [2]: 0.1 µg/mL (≈ 0.000306 mM)
Ki [16]: 12 nM
Vd [18]: 12 L/kg
half-life [19]: 8.8 h
IC50 [1]: 5.1 nM
Tmax [20]: 1.8 h
Cmax [22]: 46.2 ng/mL
solubility [24]: 5400 µg/mL (≈ 16.5 mM)
Tmax [25]: 2 h
Vd [26]: 5.3 L/kg
Ki [27]: 12 nM
half-life [7]: 0.633 h
pKa [3]: 6.9
bioavailability [28]: 64%
Cmax [29]: 131 ng/mL
Structure (SMILES): CCC(CC)Nc1cc(C)nc(Oc2c(C)cc(C)cc2C)c1C
Activity (Rattus norvegicus [12]): Active
Activity (Rattus norvegicus [13]): Active
inhibition in vivo at 3.2 mg/kg (Rattus norvegicus [5]): 81%
ED50 (Rattus norvegicus [17]): < 0.01 mg/kg
Activity (Rattus norvegicus [21]): 62%
minimal effective dose (Rattus norvegicus [23]): 10 mg/kg
inhibition in vivo at 3.2 mg/kg (Rattus norvegicus [6]): 49%

Continued, molecule first:

Structure (SMILES): CCC(CC)Oc1cc(C)nc(Oc2c(C)cc(C)cc2C)c1C.CS(=O)(=O)O
solubility [2]: 0.2 µg/mL
pKa [3]: 3.6
solubility [4]: 3 µg/mL

Structure (SMILES): CCC(CC)Nc1cc(C)nc(Oc2c(C)cc(Cl)cc2C)c1C
inhibition in vivo at 3.2 mg/kg (Rattus norvegicus [5]): 79%
IC50 [1]: 7.2 nM
inhibition in vivo at 3.2 mg/kg (Rattus norvegicus [6]): 72%
half-life [7]: 0.5 h

Structure (SMILES): CC[C@@H](CO)Nc1cc(C)nc(Oc2c(C)cc(Cl)cc2C)c1C(=O)OC
microsomal CLint [8]: 47 µL/min/mg
inhibition in vivo at 3.2 mg/kg (Rattus norvegicus [5]): 111%
IC50 [1]: 6.4 nM
inhibition in vivo at 3.2 mg/kg (Rattus norvegicus [6]): 86%

Structure (SMILES): CCC(CC)Nc1cc(C)nc(Oc2c(C)cc(Br)cc2C)c1C
inhibition in vivo at 3.2 mg/kg (Rattus norvegicus [5]): 86%
IC50 [1]: 5.6 nM
inhibition in vivo at 3.2 mg/kg (Rattus norvegicus [6]): 81%

Structure (SMILES): CC[C@@H](CO)Nc1cc(C)nc(Oc2c(C)cc(Cl)cc2C)c1C(=O)NC
inhibition in vivo at 3.2 mg/kg (Rattus norvegicus [5]): 86%
IC50 [1]: 31 nM
fraction unbound [9]: 0.045
inhibition in vivo at 3.2 mg/kg (Rattus norvegicus [6]): 63%

Structure (SMILES): CCC(CC)Oc1cc(C)nc(Oc2c(C)cc(C)cc2C)c1C
Cmax [30]: 187 ng/mL
bioavailability [31]: 3.6%
Cmax [32]: 1740 ng/mL
clearance [14]: 4.1 mL/min/kg
inhibition in vivo at 3.2 mg/kg (Rattus norvegicus [5]): 75%
Tmax [33]: 1.9 h
Vd [18]: 3.1 L/kg
bioavailability [34]: 37%
half-life [19]: 8.3 h
IC50 [1]: 6.8 nM
Tmax [35]: 1.5 h
Vd [26]: 1.1 L/kg
inhibition in vivo at 3.2 mg/kg (Rattus norvegicus [6]): 72%
